Results from different studies.
Protocols differ between the studies behind these lines.
Target: Ephrin type-B receptor 3 (EPHB3, Homo sapiens, UniProt P54753)

Cc1cc(NC(=O)c2cccc(S(F)(F)(F)(F)F)c2)cc(-n2ccn3nc(-c4cccnc4)cc23)c1 gave a remaining binding of 100% (cell-free assay, competition with immobilised ligand; 1 µM).
With CNC(=O)c1cc(Oc2ccc(NC(=O)Nc3ccc(Cl)c(C(F)(F)F)c3)cc2)ccn1 the inhibition was 3% (enzyme activity, inhibitor; 0.3 µM).
CCCOc1ccc(OC)c(F)c1C(=O)c1ccc(C(=O)N[C@@H]2CNC[C@H]2NC(=O)c2ccc3[nH]ncc3c2)cc1 has a remaining activity of 102% (enzyme activity, inhibitor; 10 µM).
COc1cc2ncnc(Nc3ccc(Oc4ccccc4)cc3C)c2cc1OC gave an inhibition of 1% (enzyme activity, inhibitor; 1 µM).
Clc1ccc(Nc2nnc(Cc3ccncc3)c3ccccc23)cc1 has a remaining signal of 65.1% (cell-free assay; 0.5 µM).
CC(C)(C)c1nc(-c2cccc(NS(=O)(=O)c3c(F)cccc3F)c2F)c(-c2ccnc(N)n2)s1 has a remaining activity of 92% (enzyme activity, inhibitor, radiometric; 1 µM).
COc1cc(Nc2cnc(C#N)c(O[C@H](C)CN(C)C)n2)ncc1-c1cnn(C)c1 has a remaining activity of 23% (enzyme activity, inhibitor, radiometric; 10 µM).
For N#CCCc1ccc2c(c1)-c1[nH]c3ccc([N+](=O)[O-])cc3c1CC(=O)N2, the remaining signal was 102% (cell-free assay; 0.5 µM).
With Cn1c(=O)n(-c2ccc(C(C)(C)C#N)cc2)c2c3cc(-c4cnc5ccccc5c4)ccc3ncc21 the remaining activity was 117% (enzyme activity, inhibitor; 10 µM).
CC(C)(O)[C@H]1CC[C@H](Nc2ccc3ncc(-c4cccc(C(F)(F)F)c4)n3n2)CC1 gave a remaining activity of 87.9% (enzyme activity, inhibitor; 1 µM).
For CCN(CC)CCNC(=O)c1c(C)[nH]c(/C=C2\C(=O)Nc3ccc(F)cc32)c1C, the inhibition was 10% (enzyme activity, inhibitor; 10 µM).
Cc1sc(C(=O)NC2COC2)cc1-n1cc(NC(=O)Nc2c(F)cccc2Cl)cn1 has a remaining activity of 97.2% (enzyme activity, inhibitor; 10 µM).
The activity vs control of Cc1ccc(C(=O)NCc2ccsc2)cc1C#Cc1cn(C(C)C)c2ncnc(N)c12 is reported as 100% (enzyme activity, inhibitor; 1 µM).
For CCCS(=O)(=O)Nc1ccc(F)c(C(=O)c2c[nH]c3ncc(-c4ccc(Cl)cc4)cc23)c1F, the inhibition was under 10% (enzyme activity, inhibitor; 1 µM).
The remaining signal of COc1cc2ncnc(Nc3ccc(F)c(Cl)c3)c2cc1OCCCN1CCOCC1 is reported as 57.5% (cell-free assay; 0.5 µM).
The remaining binding of Cn1nc(C(F)(F)F)cc1-c1cnc(N2CCc3cc(S(=O)(=O)Nc4c(F)cc(Cl)cc4F)cc(N4CCCC4=O)c32)nc1 is reported as 95% (cell-free assay, competition with immobilised ligand; 1 µM).
Oc1cccc(-c2nc(N3CCOCC3)c3oc4ncccc4c3n2)c1 has a remaining activity of 127% (enzyme activity, inhibitor; 10 µM).
Cn1nc(C(=O)NCc2ccc(C(=O)O)cc2)cc1-c1ccc2[nH]ccc2c1 has a remaining binding of 100% (cell-free assay, competition with immobilised ligand; 0.1 µM).
With Cc1cc(NC(=O)c2cccc3cc(-c4cccc5[nH]nc(N)c45)ccc23)ccc1F the activity vs control was 88% (enzyme activity, inhibitor; 0.1 µM).
For O=c1nc(-c2ccccn2)sc2ccccc12, the remaining binding was 100% (cell-free assay, competition with immobilised ligand; 1 µM).
Nc1ncnc2occ(-c3ccc(NC(=O)Nc4cc(C(F)(F)F)ccc4F)cc3)c12 has a remaining signal of 0% (cell-free assay; 20 µM).
CN1CCN(c2cnc3c(C4CCN(C(=O)c5ccc(OC(F)(F)F)cc5N)CC4)ncnc3c2)CC1 has a remaining binding of 100% (cell-free assay, competition with immobilised ligand; 1 µM).
Nc1nc(NC2CCCCC2)sc1C(=O)c1ccccc1 has a remaining activity of 88% (enzyme activity, inhibitor; 10 µM).
With CN([C@@H]1CCc2c(CC(=O)O)c3ccccc3n2C1)S(=O)(=O)c1ccc(F)cc1 the remaining binding was 88% (cell-free assay, competition with immobilised ligand; 1 µM).
For CN(c1ncccc1CNc1nc(Nc2ccc3c(c2)CC(=O)N3)ncc1C(F)(F)F)S(C)(=O)=O, the inhibition was 41% (enzyme activity, inhibitor; 1 µM).
COc1cc(Cl)c(C(=O)N[C@@H](CN[C@H]2CC[C@@H](N)CC2)Cc2ccc(C#N)cc2)cc1-c1ccc(CN[C@H](C)c2ccc(C)cc2)o1 gave a remaining activity of 97% (enzyme activity, inhibitor; 1 µM).
Cc1nc(C2CCN(C(=O)c3ccc(OC(F)(F)F)cc3N)CC2)c2ncc(N3CCN(C)CC3)cc2n1 gave a remaining binding of 100% (cell-free assay, competition with immobilised ligand; 1 µM).
COc1cc(/C=C/C(=O)CC(=O)/C=C/c2ccc(O)c(OC)c2)ccc1O gave an activity vs control of 93% (enzyme activity, inhibitor; 1 µM).
Cn1cncc1C1=CN(c2ncnc3[nH]cnc23)CCS1 has an inhibition of 12.8% (enzyme activity, inhibitor, radiometric; 50 nM).
With CCCOc1ccc([C@H]2[C@H](C(=O)O)[C@@H](c3ccc4c(c3)OCO4)CN2CC(=O)Nc2c(CC)cccc2CC)cc1 the remaining binding was 97% (cell-free assay, competition with immobilised ligand; 1 µM).
